CHT PAM: allosteric activators of human choline transporter CHT. Q9GZV3. CHT-expressing cells, membrane potential dye, choline EC20; active compounds read high; LV-AA mutant CHT in HEK293 cells. B-score at 10 µM. 310,000 compounds, 0.49% hits;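 active means initial fluorescence not abnormally high and integrated response B-score, plate-corrected, over 3 SD above library mean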
VLA-4 inh: inhibition in a human VLA-4 binding assay; inhibition, % (about 7 µM as worked out from the volumes in the protocol); VLA-4 expressing cells, ligand binding flow cytometry; 330,000 compounds, 0.2% hits; AID 2557; in the data active means inhibition above about 50%
T cell HTS: T cell immune modulation candidate | 2C CD8+ T cell-vesicle binding, flow cytometry; active compounds read low | response (vesicle binding), % at 7 µM | 330,000 compounds, 0.068% hits;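 active means response, share of CD8 T cells binding vesicles, and their 90th percentile fluorescence all below set limits, cut at about 80% in these data, passing the limit was not always enough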;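 further: values below 100% mean blocked vesicle binding to the CD8+ T cells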
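Assay system – 2C mouse CD8+ T cells · Also added – QL9-loaded Drosophila micro-vesicles · Timing – Cell–vesicle co-incubation 1.5 h at 37 °C, staining 20 min on ice · Signal – flow cytometry of vesicle-bound cells · Measure – percent CD8+ FL2 mean versus row control · Controls – Peptide-free naked vesicles (low) and QL9 vesicles with 0.7% DMSO vehicle (high)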
CHT inh: human CHT choline transport inhibition; 310,000 compounds, 0.86% hits; B-score at 10 µM; CHT-expressing cells, membrane potential dye, choline response; active compounds read low; Q9GZV3;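 active means B-score over 3 SD under the library average, and starting fluorescence ratio not unusually high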;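 further: choline stimulus applied at its EC90 after an EC20 pre-addition; B-score computed on integrated fluorescence ratio after choline addition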
Numbers stand for hits; ! = a repeat was not active. Rows were chosen to be rich in hits. Some 1.5% of all compounds tested hit in one or more screens of this group.

`O=C(C[n+]1cccc(O)c1)NCc1ccc(Cl)cc1` gave CHT PAM inactive, VLA-4 inh inactive, T cell HTS inactive and CHT inh inactive.
Cc1cccc(N=Cc2cc3c(cc2[N+](=O)[O-])OCO3)c1 was read as CHT PAM inactive, VLA-4 inh inactive, T cell HTS inactive and CHT inh inactive.
Screening Cc1c(Cl)c(C(=O)Nc2nc3ccccc3n2CCN2CCCCC2)nn1C returned CHT PAM 9.7, VLA-4 inh inactive, T cell HTS inactive and CHT inh inactive.
Cc1ccc2nc3c(cc(C(=O)NC4CCCC4)c(=N)n3CCCn3ccnc3)c(=O)n2c1 was read as CHT PAM 6.4, VLA-4 inh inactive, T cell HTS inactive and CHT inh inactive.
For CNC(=O)c1cc(C(=O)c2ccc(F)cc2C(F)(F)F)c[nH]1 the results were CHT PAM inactive, VLA-4 inh inactive, T cell HTS 0.0 and CHT inh inactive.
Screening Cc1ccc(C)c(OCCC(=O)NNC(=O)c2cc(C)oc2C)c1 returned VLA-4 inh inactive and T cell HTS inactive.
Screening CCc1ccc(O)c(CNCCNCc2cc(CC)ccc2O)c1 returned CHT PAM inactive, VLA-4 inh inactive, T cell HTS inactive and CHT inh -6.82.
`Cc1ccc(NC(=O)CC(O)(C(F)(F)F)C(F)(F)F)c(Br)c1` gave CHT PAM inactive, VLA-4 inh inactive, T cell HTS inactive and CHT inh -5.2.
Screening CC(C)CC1C(C#N)=C(N)Oc2n[nH]c(-c3ccccc3)c21 (centres undefined) returned CHT PAM inactive, VLA-4 inh inactive, T cell HTS 44.1 and CHT inh inactive.
For CCN(CC)CCNC(=O)c1ccc2c(=O)n(C3CCCC3)c(=S)[nH]c2c1 the results were CHT PAM inactive, VLA-4 inh inactive, T cell HTS inactive and CHT inh -15.1.
`Cc1ccc(-n2c(C)c(C)c3c(N)ncnc32)cc1` gave CHT PAM inactive, VLA-4 inh inactive, T cell HTS inactive and CHT inh inactive.
O=C(Nc1ccccc1OC(F)F)c1ccc(-n2cncn2)c([N+](=O)[O-])c1 was read as CHT PAM inactive, VLA-4 inh inactive, T cell HTS inactive and CHT inh inactive.
Screening COc1ccc(F)cc1C(=O)C1CCCN(C(=O)c2ccccc2N(C)C)C1 (centres undefined) returned CHT PAM inactive, VLA-4 inh inactive, T cell HTS inactive and CHT inh inactive.
CC(CN1CCOCC1)OC(=O)c1cccc(Cl)c1 (centres undefined) was read as CHT PAM inactive, VLA-4 inh inactive, T cell HTS inactive and CHT inh inactive.
COc1ccccc1OCC(=O)Nc1cc(S(=O)(=O)N2CCOCC2)ccc1N1CCCCC1 was read as VLA-4 inh inactive and T cell HTS inactive.
Screening C[C@H]1CC[C@H]2C(=O)N3[C@H](c4ccccc4Br)[C@@H](C)CC[C@H]3C(=O)N2[C@@H]1c1ccccc1Br returned CHT PAM 8.1, VLA-4 inh inactive, T cell HTS inactive and CHT inh inactive.
CN(C(=O)Cn1cc([N+](=O)[O-])ccc1=O)C1CCCCC1 was read as VLA-4 inh inactive and T cell HTS inactive.
Screening COC(=O)[C@H](Cc1ccccc1)NC(=O)NCc1ccc(C)cc1 returned CHT PAM inactive, VLA-4 inh inactive, T cell HTS inactive and CHT inh inactive.
For C/C(=N\NC(=O)c1ccc(Br)o1)c1cc2c(cc1NC(=O)CCC(=O)O)OCO2 the results were CHT PAM inactive, VLA-4 inh inactive, T cell HTS 0.0 and CHT inh inactive.
For COc1ccc(OCc2ccc(/C=N\NC(=O)c3sccc3C)o2)cc1 the results were CHT PAM inactive, VLA-4 inh inactive, T cell HTS inactive and CHT inh inactive.
CCn1c(CC(=O)Nc2ccccc2)n[nH]c1=S was read as CHT PAM inactive, VLA-4 inh inactive, T cell HTS inactive and CHT inh inactive.
Screening CN1C2=NCCN2C(=O)c2cc(Cl)ccc21 returned CHT PAM inactive, VLA-4 inh inactive, T cell HTS inactive and CHT inh inactive.
CCn1nnnc1NC(=O)c1cc(Cl)c(OC)c(Cl)c1 was read as CHT PAM inactive, VLA-4 inh 52, T cell HTS inactive and CHT inh inactive.
`CCSc1nnc(NC(=O)C(CC)(C(F)(F)F)C(F)(F)F)s1` gave CHT PAM inactive, VLA-4 inh inactive, T cell HTS inactive and CHT inh -5.2.
Screening C=CCc1cccc2cc(C(=O)Nc3cccc(C(=O)O)c3)c(=O)oc12 returned CHT PAM inactive, VLA-4 inh inactive, T cell HTS inactive and CHT inh -6.5.
Screening COc1ccc(C(O)P(=O)(OCC(C)C)c2ccc(N(C)C)cc2)c(OC)c1 (centres undefined) returned CHT PAM inactive, VLA-4 inh inactive, T cell HTS inactive and CHT inh inactive.
